Consider 15 compounds from ChEMBL document CHEMBL2396619, “Synthesis and neuroprotective effect of E-3,4-dihydroxy styryl aralkyl ketones derivatives against oxidative stress and inflammation” (Bioorg Med Chem Lett, 2013).

Data set [1] can be described thus: Cytotoxicity against mouse BV2 cells assessed as cell viability at 50 uM after 24 hrs by MTT assay. In kind it is cell-based, BV-2. To be noted: read-out: Activity. An outline of the steps:
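BV2 cells exposed to compounds at up to 50 µM for up to 24 h; viability determined by MTT assay.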
A general note: Tetrazolium assays rely on reduction of a dye to a coloured formazan, in cell work by metabolically active cells.

The test system of data set [2] is PC-12. The data set is described as follows: Neuroprotective activity in rat PC12 cells assessed as protection against H2O2-induced reduction of cell viability at 10 uM treated 3 hrs before H2O2 addition measured after 5 hrs by MTT assay. Type of data set: functional, cell-based. The gist of the method: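 PC12 cells pretreated with compound at 10 µM for 3 h, then exposed to 500 µM H2O2 for 5 h. Viability measured by MTT and expressed as OD(treated)/OD(control) ×100%, with untreated cells (no compound, no H2O2) set to 100%. Mean ± SD, n = 3.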

Data set [3] deals with BV-2. The data set is described as follows: Antineuroinflammatory activity in mouse BV2 cells assessed as reduction of LPS-induced nitric oxide production treated 3 hrs before LPS addition measured after 24 hrs by Griess assay. Type of data set: functional, cell-based. An outline of the steps: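 LPS-stimulated BV2 microglia; nitrite in culture supernatant measured by Griess assay: supernatant mixed with an equal amount of Griess reagent, incubated in the dark, absorbance read at 540 nm.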
(Nitrite, measured by Griess reagent, commonly stands in for NO production.)

The test system of data set [4] is Radical scavenging activity. The experiment in a line: Antioxidant activity assessed as DPPH free radical scavenging activity at 50 uM after 60 mins by spectrophotometry. Type of data set: functional.
The subject of data set [5] is Radical scavenging activity. The data set is described as follows: Antioxidant activity assessed as DPPH free radical scavenging activity after 60 mins by spectrophotometry. Type of data set: functional. On the technique in general: The DPPH test is a chemical assay of radical scavenging.
Data set [6] can be described thus: Ratio of caffeic acid phenethyl ester IC50 to compound IC50 for DPPH free radical scavenging activity.
The test system of data set [7] is BV-2. The experiment in a line: Ratio of caffeic acid phenethyl ester IC50 to compound IC50 for antineuroinflammatory activity in mouse BV2 cells assessed as reduction of LPS-induced nitric oxide production. Type of data set: functional.

Activity calls are given as the source filed them. The calls are words filed in the database; no cut-off is given here.

As to `CC(=O)Oc1ccc(/C=C/C(=O)CCc2cccc(Cl)c2)cc1OC(C)=O`, in data set [1], the viability at 24 h, 50 µM was more than 90%. For the same compound, the result in data set [2] was Active. For the same compound, the IC50 – broadly, the midpoint of a concentration-inhibition curve – in data set [3] came out at 8.3 µM. The inhibition entry in data set [4] is “inactive”.
For the compound `O=C(/C=C/c1ccc(O)c(O)c1)CCc1cccc(Cl)c1`, the viability at 24 h, 50 µM in data set [1] was more than 90%. Moreover, the outcome in data set [2] was Active. Moreover, the results for the IC50 in data set [3] and in data set [5] were 10.3 µM and 11.1 µM, respectively.
On to `COc1cc(CCC(=O)/C=C/c2ccc(OC(C)=O)c(OC(C)=O)c2)ccc1O`, for which the viability at 24 h, 50 µM in data set [1] was more than 90%. Also, the outcome in data set [2] was Active. For the same compound, in data set [3], the IC50 was 5.5 µM. Further, in data set [4], the inhibition result was “inactive”.
Regarding `COc1cc(CCC(=O)/C=C/c2ccc(O)c(O)c2)ccc1O`, the viability at 24 h, 50 µM in data set [1] was more than 90%. In addition, the result in data set [2] was Active. Also, the IC50 in data set [3] is 6.3 µM; in data set [5], 12.1 µM.
Regarding `COc1ccc(CCC(=O)/C=C/c2ccc(OC(C)=O)c(OC(C)=O)c2)cc1OC`, the viability at 24 h, 50 µM in data set [1] is more than 90%. Further, the result in data set [2] was Active. Besides, in data set [3], the half-inhibitory concentration (IC50) is 12.6 µM. Moreover, the inhibition result in data set [4] was “inactive”.
On to `O=C(/C=C/c1ccc(O)c(O)c1)CCCc1ccccc1`, for which the viability at 24 h, 50 µM in data set [1] was more than 90%. Further, the outcome in data set [2] was Active. Moreover, the Ratio IC50 in data set [6] turned out to be 1.3. For the same compound, the IC50 in data set [3] stood at 6.4 µM; in data set [5], 9.2 µM.
Consider `CC(=O)Oc1ccc(/C=C/C(=O)CCCc2ccccc2)cc1OC(C)=O`, for which the viability at 24 h, 50 µM in data set [1] is more than 90%. For the same compound, the outcome in data set [2] was Active. Further, the IC50 in data set [3] stood at 5.3 µM. In data set [4], the inhibition result was “inactive”.
With `CC(=O)Oc1ccc(/C=C/C(=O)OCCc2ccccc2)cc1OC(C)=O`, in data set [4], the inhibition result is “inactive”.
With `CC(=O)Oc1ccc(/C=C/C(=O)CCCCc2ccccc2)cc1OC(C)=O`, the “Ratio IC50” value in data set [7] stood at 1.5. In addition, in data set [1], the viability at 24 h, 50 µM was more than 90%. The outcome in data set [2] was Active. Also, the IC50 in data set [3] came to 4.2 µM. The inhibition result in data set [4] is “inactive”.
On to `COc1ccc(CCC(=O)/C=C/c2ccc(O)c(O)c2)cc1OC`, for which the viability at 24 h, 50 µM in data set [1] is more than 90%. Moreover, the outcome in data set [2] was Active. The concentration for half-maximal inhibition (IC50) in data set [3] was 14.5 µM; in data set [5], 13.2 µM.
The corresponding values for `COc1ccc(CCC(=O)/C=C/c2ccc(O)c(O)c2)c(OC)c1` are more than 90%, “Active”, 10.6 µM and 14 µM.
In the case of `O=C(/C=C/c1ccc(O)c(O)c1)CCCCc1ccccc1`, the viability at 24 h, 50 µM in data set [1] was more than 90%. Moreover, the outcome in data set [2] was Active. The IC50 in data set [3] was 5.9 µM; in data set [5] it was 10.6 µM.
Consider `COc1ccc(CCC(=O)/C=C/c2ccc(OC(C)=O)c(OC(C)=O)c2)c(OC)c1`, for which, in data set [1], the viability at 24 h, 50 µM is more than 90%. In addition, the result in data set [2] was Active. For the same compound, in data set [3], the IC50 came to 9.3 µM. The inhibition entry in data set [4] is “inactive”.
The corresponding values for `CC(=O)Oc1ccc(/C=C/C(=O)CCc2ccccc2)cc1OC(C)=O` are more than 90%, “Active”, 12.3 µM and “inactive”.
As to `O=C(/C=C/c1ccc(O)c(O)c1)CCc1ccccc1`, the viability at 24 h, 50 µM in data set [1] is more than 90%. In addition, in data set [2], the outcome was Active. Moreover, the IC50 turned out to be 14.1 µM in data set [3] and 12.7 µM in data set [5].
